Calls of active or inactive are those of the source.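 The calls were made as follows: active = potentiation averaged over duplicate wells exceeding buffer-only control mean by more than 3 SD; inactive = the rest.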

The target of this test is Potassium voltage-gated channel subfamily KQT member 1 (Homo sapiens) (UniProt P51787). Nature of the test: KCNQ1 potassium channel potentiators, confirmation, FluxOR thallium flux, CHO cells, duplicates (AID 493007).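 As to outcome: cells depolarized by a potassium plus thallium sulfate stimulus after compound.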 The note with it: KCNQ1 cell line, FluxOR thallium flux fluorescence, at 10 µM; hits give high values, % of reference activator effect, buffer zero. In short, it runs like this: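 Test system – KCNQ1-expressing CHO cell line · Incubation – FluxOR dye loading 90 min, compound exposure 20 min, room temperature · Detection – FluxOR Tl+ flux fluorescence, 10 s baseline plus 110 s recording · Controls – buffer-only wells as 0% and R-L3 activator as 100%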
Potassium voltage-gated channel subfamily KQT member 1 (Homo sapiens), sequence (P51787 whole entry, looked up): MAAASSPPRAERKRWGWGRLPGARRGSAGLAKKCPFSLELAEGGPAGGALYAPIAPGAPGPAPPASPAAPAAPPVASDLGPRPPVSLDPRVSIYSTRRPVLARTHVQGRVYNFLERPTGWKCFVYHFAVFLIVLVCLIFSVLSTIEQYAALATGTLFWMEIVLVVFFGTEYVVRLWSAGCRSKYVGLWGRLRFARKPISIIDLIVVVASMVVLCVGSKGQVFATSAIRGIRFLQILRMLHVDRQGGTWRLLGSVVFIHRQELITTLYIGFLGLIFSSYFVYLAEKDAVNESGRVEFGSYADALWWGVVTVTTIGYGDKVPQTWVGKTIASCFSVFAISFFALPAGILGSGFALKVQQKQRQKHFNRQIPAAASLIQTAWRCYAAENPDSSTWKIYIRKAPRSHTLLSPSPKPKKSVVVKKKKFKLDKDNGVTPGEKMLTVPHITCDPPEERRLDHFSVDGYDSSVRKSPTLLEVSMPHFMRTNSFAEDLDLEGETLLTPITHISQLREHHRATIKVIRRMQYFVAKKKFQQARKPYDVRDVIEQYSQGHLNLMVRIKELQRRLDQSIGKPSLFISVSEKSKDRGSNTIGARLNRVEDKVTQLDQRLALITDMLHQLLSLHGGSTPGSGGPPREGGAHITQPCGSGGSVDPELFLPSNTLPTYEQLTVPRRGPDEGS
With `CCCCNC(=O)CNC(=O)c1nn(-c2ccc(OC)cc2OC)c(=O)c2ccccc12`, the outcome was inactive.
With `O=C(NC(=S)Nc1nc2c(ccc3ccccc32)s1)c1cccs1`, the potentiation is 81% (active).
Regarding `NC(=O)c1ccc(N2CCNC(=O)C2)c([N+](=O)[O-])c1`, the result was inactive.
Consider `Cc1cccc(N(CC(=O)NC2CCCC2)C(=O)c2csnn2)c1C`, for which the result was inactive.
As to `CNCCC=C1c2ccccc2CCc2ccccc21`, the potentiation is 76% (active).
On to `O=C(OCc1ccccc1)C1=NNC2C(=O)N(c3ccccc3)C(=O)C12` (stereo not given), for which the result was inactive.
In the case of `COc1ccc(C2c3ccc4ccccc4c3Oc3ncn(CCCO)c(=N)c32)cc1OC` (stereo not given), the result was inactive.
On to `CCS(=O)(=O)N1Cc2ccccc2CC1C(=O)Nc1cccc(S(=O)(=O)N(C)C)c1` (stereo not given), for which the result was inactive.
In the case of `S=c1[nH]c2ccccc2c2ccccc12`, the outcome was inactive.
Consider `O=C(NC(=S)NC1CCCc2ccccc21)c1ccc(F)cc1` (stereo not given), for which the potentiation is 19.5% (active).
Consider `O=C(c1ccc(COc2c(F)c(F)cc(F)c2F)o1)N1CCN(c2ccc(Cl)cc2)CC1`, for which the result was inactive.
For the molecule `O=C(c1nnsc1S(=O)c1ccc(Cl)cc1)N1CCOCC1` (stereo not given), the potentiation is 17.5% (active).
Regarding `CC1(c2ccc(OC(F)F)cc2)NC(=O)N(CC(=O)Nc2ccccc2)C1=O` (stereo not given), the result was inactive.
On to `Cc1ccc(C)c(NC(=S)NNC(=O)c2csc(C(C)C)c2)c1`, for which the potentiation is 55.5% (active).
Regarding `Cc1ccc(-c2nn(-c3ccccc3)cc2/C=N/n2c(-c3cccs3)n[nH]c2=S)cc1`, the potentiation was 23% (active).
As to `CCOC(=O)CS(=O)(=O)c1nc(-c2ccc(F)cc2)cc(C(F)(F)F)n1`, the outcome was inactive.
On to `COC(=O)c1ccc(CSc2nnc(SCc3ccc(C(=O)OC)o3)s2)o1`, for which the result was inactive.
On the same count and under the same terms, in the case of `COc1ccc(OC)c(Nc2cc3ccccc3c(=O)[nH]2)c1` it was “inactive”; in that of `CCOC(=O)C1CCN(C(=O)COC(=O)c2cc(-c3cccs3)nn2-c2ccccc2)CC1`, “inactive”.
`Cc1ccc(/C=C2\SC(=S)N(NS(=O)(=O)c3ccc(C)cc3)C2=O)cc1`: the potentiation was 25.5% (active).
As for `CCOc1cc(S(=O)(=O)Nc2ccc(Cl)cn2)ccc1Cl`, the result was inactive.
On to `Cc1ccc(Nc2c(-c3ccc(C)o3)nc3cnccn23)cc1`, for which the outcome was inactive.
`O=[N+]([O-])c1ccc(C(O)C(CO)NC(=S)Nc2ccccc2)cc1` (stereo not given): the outcome was inactive.
`COCC(=O)Nc1nnc(SCC(=O)N2C(C)CCCC2C)s1` (stereo not given): the result was inactive.
With `CCc1ccc(C2c3[nH]c4ccccc4c3CCN2C(=O)CN2CCN(CC)CC2)cc1` (stereo not given), the outcome was inactive.
For the molecule `COc1ccc(/C=C(\NC(=O)c2cccs2)C(=O)N2CCOCC2)cc1OC`, the potentiation is 29.5% (active).
Take `Cc1cc(OC(=O)c2cc(Cl)ccc2Cl)c([N+](=O)[O-])c(=O)[nH]1`: the outcome was inactive.
Take `CC(=O)c1ccc(NC(=S)NC(=O)c2c(Cl)c(C)nn2C)cc1`: the outcome was inactive.
In the case of `S=c1[nH]nc(-c2ccccc2)n1/N=C/c1ccc(-c2ccccc2Cl)o1`, the result was inactive.
`CN(C(=S)NC(=O)c1ccccc1Br)C1CCCCC1`: the potentiation was 44% (active).
`COc1cccc(CN2CCN(Cc3cc4ccccc4[nH]3)CC2CCO)c1` (stereo not given): the potentiation is 20% (active).
Regarding `CC(C)COc1ccc(-c2nn(-c3ccccc3)cc2/C=C2/SC(=S)N(CC(=O)O)C2=O)cc1`, the result was inactive.
In the case of `CN(C(=S)NC(=O)c1ccc(F)cc1)C1CCCCC1`, the potentiation was 31.5% (active).
As to `CC(C)COc1ccc(-c2nn(-c3ccccc3)cc2C(=O)Nc2nccs2)cc1`, the result was inactive.
The same measure, in the same setting: the value for `Cc1ccc(NC(=O)Cn2nc(C)c3ccccc3c2=O)c(C)c1` was “inactive”.

The record behind these values is PubChem BioAssay.
